Assay results published in PubChem BioAssay AID463210 (The Scripps Research Institute Molecular Screening Center, 2010).
About 300 (0.091%) of roughly 330,000 compounds were called active.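 How the source made its calls: active means percent activation above the screen-wide mean plus 3 SD (cut at about 25% in these data); inactive means the rest.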 For the sample, actives were picked, then their nearest neighbours and some compounds at random.

Molecular target: Caspase-7 (Homo sapiens) (UniProt P55210)
Sequence (P55210 whole entry D23A/D198A/D206A): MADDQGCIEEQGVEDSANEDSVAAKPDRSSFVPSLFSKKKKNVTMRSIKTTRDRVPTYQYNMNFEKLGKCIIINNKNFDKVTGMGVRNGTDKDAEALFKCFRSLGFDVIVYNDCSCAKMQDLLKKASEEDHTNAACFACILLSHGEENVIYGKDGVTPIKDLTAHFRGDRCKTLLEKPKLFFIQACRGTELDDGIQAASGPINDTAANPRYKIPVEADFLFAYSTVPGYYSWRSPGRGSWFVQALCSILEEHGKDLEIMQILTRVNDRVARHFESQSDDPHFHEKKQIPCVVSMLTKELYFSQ
Assay: procaspase-7 activators, primary screen, counter-screen for procaspase-3 activator project, biochemical, absorbance, HTS, human (AID 463210)
Conditions: recombinant procaspase-7, Ac-DEVD-pNA absorbance 405 nm; at 8.5 µM; stronger effect = higher value; D23A/D198A/D206A triple mutant, cannot self-cleave; scale: DMSO 0, 5 µM enzyme 100
Outline: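 Assay system – Uncleavable procaspase-7 mutant enzyme · Quantity – 2 µM procaspase-7 mutant as dispensed · Times – 1 h preincubation, 2 h reaction · Dosing – single nominal 8.5 µM compound dose, 0.8% DMSO final · Buffer or medium – Zinc-free 50 mM HEPES buffer, pH 7.4, with NaCl and Triton X-100 · Detection – Epi-absorbance of released pNA at 405 nm, two timepoints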

| Compound | activation |
| --- | --- |
| O=C(Nc1cccc2c1CCCC2)c1ccc(F)cc1 | 7.3% (inactive) |
| COc1ccc(S(=O)(=O)NCC2CCCN(C(=O)c3occc3C)C2)cc1 (stereo unspecified) | -3.49% (inactive) |
| CCN(C[C@H]1N[C@@](CC)(C(=O)OC)[C@H]2C(=O)N(C)C(=O)[C@@H]12)C(=O)Nc1ccc(F)cc1 | 3.05% (inactive) |
| CC(C(=O)NCCc1ccc(S(N)(=O)=O)cc1)N1C(=O)CC(C)(C)Sc2ccccc21 (stereo unspecified) | -4.12% (inactive) |
| CNS(=O)(=O)c1cccc(C(=O)NCC2CCCCC2)c1 | 1.69% (inactive) |
| CCCCS(=O)c1snnc1C (stereo unspecified) | -3.16% (inactive) |
| Cc1ccc(CSCCNC(=O)CN(c2ccc(F)cc2)S(C)(=O)=O)cc1 | -2.84% (inactive) |
| Cn1c(CCCOc2ccc(Cl)cc2Cl)n[nH]c1=S | -19.3% (inactive) |
| Cc1nccn1CCC1CCCCN1C(=O)CCc1nnc(-c2ccsc2)o1 (stereo unspecified) | 0.42% (inactive) |
| O=S(=O)(Oc1ccccc1C(=S)N1CCOCC1)c1ccc(Cl)cc1 | 5.11% (inactive) |
| CC(C)CN(CC(C)C)C(=O)CN1c2cccc3cccc(c23)S1(=O)=O | 4.17% (inactive) |
| Cc1cc(Cl)c2oc(C(=O)N3CCC(O)(c4ccccc4)CC3)c(C)c2c1 | -0.4% (inactive) |
| O=C(O)CCS(=O)(=O)c1ccc(-c2ccccc2)cc1 | 6.38% (inactive) |
| COCC1CCCN(C(=O)c2ccc3oc(C(C)C)nc3c2)C1 (stereo unspecified) | -9.62% (inactive) |
| COc1ccc(S(=O)(=O)NCCOc2ccccc2)cc1F | -0.02% (inactive) |
| Cc1ccc(C)c(NS(=O)(=O)c2c(C)[nH]c(C)c2C(=O)N2CCCCC2)c1 | 4.13% (inactive) |
| Oc1ccc(-c2onc3ccc(Cl)cc23)cc1 | -16.8% (inactive) |
| COc1ccc(CN(C)Cc2nc3cc(OC)c(OC)cc3c(=O)[nH]2)c(OC)c1 | 4.38% (inactive) |

| Compound | activation |
| --- | --- |
| COc1ccccc1CNC(=O)CN1CCC(n2cnc3cc(F)ccc32)CC1 | -8.61% (inactive) |
| Cc1ccc(Cc2cncc(O)c2)cc1S(=O)(=O)O | 10.6% (inactive) |
| O=C(Cc1coc2ccc3ccccc3c12)NCc1cccs1 | 9.96% (inactive) |
| O=C(NC1CCCC1)C(c1ccco1)N(C(=O)c1csnn1)c1ccccc1 (stereo unspecified) | 6.3% (inactive) |
| Cc1ccccc1N(C(=O)CNC(=O)c1cccs1)C(C(=O)NC1CCCC1)c1ccncc1 (stereo unspecified) | 2.19% (inactive) |
| CN(C(=O)CCNC(=O)Cn1ccc2ccccc2c1=O)c1ccc(Br)cc1 | 4.82% (inactive) |
| CCC(CC)NC(=O)CSc1nnc(-c2c[nH]c3ccccc23)o1 | -2.98% (inactive) |
| O=C(NCCc1ccco1)c1ccc(OCc2cn3ccccc3n2)cc1 | 15.8% (inactive) |
| CN=C1SC(CC(=O)Nc2ccc(C(=O)O)cc2)C(=O)N1C (stereo unspecified) | 1.33% (inactive) |
| COc1ccc(CNS(=O)(=O)c2cc(-c3cc(C)no3)ccc2C(C)C)cc1 | 7.17% (inactive) |
| O=C(NCCCO)/C(=C\C=C\c1ccccc1)NC(=O)c1ccccc1Cl | 0.01% (inactive) |
| CCn1c(N)c(Br)c(=O)[nH]c1=O | 12.7% (inactive) |
| O=C(O)c1cc(S(=O)(=O)NC2CCCc3ccccc32)ccc1O (stereo unspecified) | -8.22% (inactive) |
| CCCCn1c(-c2cccc(C)c2)nc2cc3[nH]c(=O)c(C(C)C)nc3cc21 | 11.3% (inactive) |
| CCOC(=O)C1(CCOC)CCN(Cc2ccc(C(=O)OC)cc2)CC1 | 1.4% (inactive) |
| CCCCCCCCCCOC(=O)Cn1c(COc2ccc(C)cc2)[n+](C)c2ccccc21 | 0.03% (inactive) |
| COc1ccc2sc(-c3ccc(S(C)(=O)=O)cc3)c(C#Cc3cncn3C)c2c1 | 32.4% (active) |
| CC(C(=O)NCC1CCCCC1)N(C)Cc1cccc(Cl)c1 (stereo unspecified) | -2.02% (inactive) |
